≈ marks a conversion by molar mass, not a printed value.
Assays:
Cynomolgus monkey [1] = assay: Cmax in cynomolgus monkey assessed as plasma BMS-582949 level at 30 mg/kg, po dose equivalent to BMS-582949 after 24 hrs by LC/MS/MS method; format: ADME, organism-based, Macaca fascicularis; set-up: dose 30 mg/kg, route oral; details: in vivo
Procedure, shortened: (§1)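 Three overnight-fasted male cynomolgus monkeys (4.2-5.2 kg) given prodrug by oral gavage at 10 or 30 mg/kg, 5 mL/kg methocel suspension, one-week washout between doses. Femoral artery blood pre-dose and 0.25-24 h post-dose; plasma (centrifuged 4 °C) stored -20 °C and analysed by LC/MS/MS for parent.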

Cynomolgus monkey [2] = assay: Bioavailability in cynomolgus monkey assessed as plasma BMS-582949 level at 10 mg/kg, po dose equivalent to BMS-582949 after 24 hrs by LC/MS/MS method; format: ADME, organism-based, Macaca fascicularis; details: in vivo; procedure, shortened: as §1
Liver carboxylesterase [3] = molecular target: T1, Liver carboxylesterase (Sus scrofa, UniProt Q29550); assay: Stability assessed as porcine liver esterase-mediated drug degradation by measuring compound remaining level in pH 7.4 potassium phosphate buffer at 10 uM incubated for 0.5 hrs by LC/MS/MS; format: ADME, tissue-based; details: pig, read-out: Stability
T1 sequence (Q29550 whole entry): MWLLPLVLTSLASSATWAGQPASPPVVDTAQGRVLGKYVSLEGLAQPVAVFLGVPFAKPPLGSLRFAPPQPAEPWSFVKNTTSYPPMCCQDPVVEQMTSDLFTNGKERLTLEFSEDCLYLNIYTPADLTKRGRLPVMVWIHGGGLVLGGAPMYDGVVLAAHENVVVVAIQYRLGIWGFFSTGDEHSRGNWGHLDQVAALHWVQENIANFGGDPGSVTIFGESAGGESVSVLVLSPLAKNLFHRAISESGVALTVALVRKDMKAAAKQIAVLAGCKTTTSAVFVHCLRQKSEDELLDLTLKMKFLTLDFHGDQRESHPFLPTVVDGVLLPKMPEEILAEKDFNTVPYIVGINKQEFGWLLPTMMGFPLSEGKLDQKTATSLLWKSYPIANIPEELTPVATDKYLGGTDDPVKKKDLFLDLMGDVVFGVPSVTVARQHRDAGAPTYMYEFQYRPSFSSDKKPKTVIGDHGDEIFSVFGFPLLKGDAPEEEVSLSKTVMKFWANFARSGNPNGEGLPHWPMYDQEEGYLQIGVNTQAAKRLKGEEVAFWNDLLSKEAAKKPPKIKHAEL
Procedure, shortened: (§2)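 Porcine liver esterase with substrate at 10 µM in 89 mM potassium phosphate pH 7.4, 37 °C. Reaction started by adding compound. Aliquots taken at 0, 15, 30 and 60 min and quenched with acetonitrile. After centrifugation at 4 °C, percent remaining quantified by LC/MS/MS.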

Rattus norvegicus [4] = assay: AUC in Sprague-Dawley rat assessed as plasma BMS-582949 level at 1 mg/kg, po dose equivalent to BMS-582949 after 24 hrs by LC/MS/MS method; format: ADME, organism-based; set-up: time < 24 hr, dose 1 mg/kg, route oral; details: in vivo
[5] = Solubility of the compound in pH 1.2 solution at room temperature; format: physicochemical
[6] = Stability in pH 7.4 solution assessed as half-life at 37 degC; format: physicochemical
Cynomolgus monkey [7] = assay: AUC in cynomolgus monkey assessed as plasma BMS-582949 level at 10 mg/kg, po dose equivalent to BMS-582949 after 24 hrs by LC/MS/MS method; format: ADME, organism-based, Macaca fascicularis; set-up: time < 24 hr, dose 10 mg/kg, route oral; details: in vivo; procedure, shortened: as §1
Rattus norvegicus [8] = assay: Cmax in Sprague-Dawley rat assessed as plasma BMS-582949 level at 1 mg/kg, po dose equivalent to BMS-582949 after 24 hrs by LC/MS/MS method; format: ADME, organism-based; set-up: dose 1 mg/kg, route oral; details: in vivo
[9] = molecular target: T2, Alkaline phosphatase, placental type (Homo sapiens, UniProt P05187); assay: Stability assessed as human placental ALP-mediated drug degradation by measuring compound remaining level in pH 7.5 tris buffer at 10 uM incubated for 0.25 hrs in presence of HALT phosphatase inhibitor cocktail by LC/MS/MS method; format: ADME; details: pH 7.5, with HALT phosphatase inhibitor cocktail, read-out: Stability
Procedure, shortened: (§3)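 Human placental alkaline phosphatase (1 unit/mL) incubated with compound at 10 µM in 89 mM tris buffer, pH 7.5, 37 °C; reactions in triplicate started by compound addition, sampled at 0, 15, 30, 60 min. For inhibition, HALT phosphatase inhibitor cocktail (100x dilution) added before compound. Samples quenched into EDTA, acetonitrile added, centrifuged, remaining compound measured by LC/MS/MS.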

Cynomolgus monkey [10] = assay: AUC in cynomolgus monkey assessed as plasma BMS-582949 level at 30 mg/kg, po dose equivalent to BMS-582949 after 24 hrs by LC/MS/MS method; format: ADME, organism-based, Macaca fascicularis; set-up: time < 24 hr, dose 30 mg/kg, route oral; details: in vivo; procedure, shortened: as §1
Liver carboxylesterase [11] = molecular target: T1, Liver carboxylesterase; assay: Stability assessed as porcine liver esterase-mediated drug degradation by measuring compound remaining level in pH 7.4 potassium phosphate buffer at 10 uM incubated for 1 hr by LC/MS/MS; format: ADME, tissue-based; details: pig, read-out: Stability; procedure, shortened: as §2
[12] = Solubility of the compound in pH 6.7 solution at room temperature; format: physicochemical
Rattus norvegicus [13] = assay: Bioavailability in Sprague-Dawley rat assessed as plasma BMS-582949 level at 10 mg/kg, po dose equivalent to BMS-582949 after 24 hrs by LC/MS/MS method; format: ADME, organism-based; details: in vivo
[14] = molecular target: T2, Alkaline phosphatase, placental type; assay: Stability assessed as human placental ALP-mediated drug degradation by measuring compound remaining level in pH 7.5 tris buffer at 10 uM incubated for 0.25 hrs by LC/MS/MS method; format: ADME; details: read-out: Stability; procedure, shortened: as §3
Rattus norvegicus [15] = assay: AUC in Sprague-Dawley rat assessed as plasma BMS-582949 level at 100 mg/kg, po dose equivalent to BMS-582949 after 24 hrs by LC/MS/MS method; format: ADME, organism-based; set-up: time < 24 hr, dose 100 mg/kg, route oral; details: in vivo
Rattus norvegicus [16] = assay: Cmax in Sprague-Dawley rat assessed as plasma BMS-582949 level at 10 mg/kg, po dose equivalent to BMS-582949 after 24 hrs by LC/MS/MS method; format: ADME, organism-based; set-up: dose 10 mg/kg, route oral; details: in vivo
[17] = molecular target: T2, Alkaline phosphatase, placental type; assay: Stability assessed as human placental ALP-mediated drug degradation by measuring compound remaining level in pH 7.5 tris buffer at 10 uM incubated for 1 hr by LC/MS/MS method; format: ADME; details: read-out: Stability
Procedure, shortened: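 Human placental ALP at 1 unit/mL, test compound at 10 µM in 89 mM tris pH 7.5, 37 °C. Run in triplicate, started by adding compound. Aliquots taken at 0, 15, 30 and 60 min and quenched into 10 mM EDTA plus acetonitrile. After centrifugation at 4 °C, percent remaining measured by LC/MS/MS.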

Rattus norvegicus [18] = assay: Inhibition of paw swelling in Lewis rat adjuvant arthritis model assessed as reduction in hind paw volume at 1 mg/kg, po bid dose equivalent to BMS-582949 beginning on day 11 post adjuvant challenge by volume displacement plethysmometry method relative to control; format: functional; details: 264 h
Procedure, shortened: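 Male Lewis rats given complete Freund's adjuvant on day 1; from day 11 compounds dosed orally BID in 0.5 mL vehicle (prodrug as aqueous suspension in 0.75% Methocel, 0.1% Tween 80; parent in PEG 300). Paw volume measured 3 times per week for rest of study; paw swelling inhibition reported.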

Cynomolgus monkey [19] = assay: Cmax in cynomolgus monkey assessed as plasma BMS-582949 level at 10 mg/kg, po dose equivalent to BMS-582949 after 24 hrs by LC/MS/MS method; format: ADME, organism-based, Macaca fascicularis; set-up: dose 10 mg/kg, route oral; details: in vivo; procedure, shortened: as §1
[20] = molecular target: T2, Alkaline phosphatase, placental type; assay: Stability assessed as human placental ALP-mediated drug degradation by measuring compound remaining level in pH 7.5 tris buffer at 10 uM incubated for 0.5 hrs in presence of HALT phosphatase inhibitor cocktail by LC/MS/MS method; format: ADME; details: pH 7.5, with HALT phosphatase inhibitor cocktail, read-out: Stability; procedure, shortened: as §3
[21] = Stability in pH 1.1 solution assessed as half-life at 37 degC; format: physicochemical

T2 sequence (P05187 whole entry): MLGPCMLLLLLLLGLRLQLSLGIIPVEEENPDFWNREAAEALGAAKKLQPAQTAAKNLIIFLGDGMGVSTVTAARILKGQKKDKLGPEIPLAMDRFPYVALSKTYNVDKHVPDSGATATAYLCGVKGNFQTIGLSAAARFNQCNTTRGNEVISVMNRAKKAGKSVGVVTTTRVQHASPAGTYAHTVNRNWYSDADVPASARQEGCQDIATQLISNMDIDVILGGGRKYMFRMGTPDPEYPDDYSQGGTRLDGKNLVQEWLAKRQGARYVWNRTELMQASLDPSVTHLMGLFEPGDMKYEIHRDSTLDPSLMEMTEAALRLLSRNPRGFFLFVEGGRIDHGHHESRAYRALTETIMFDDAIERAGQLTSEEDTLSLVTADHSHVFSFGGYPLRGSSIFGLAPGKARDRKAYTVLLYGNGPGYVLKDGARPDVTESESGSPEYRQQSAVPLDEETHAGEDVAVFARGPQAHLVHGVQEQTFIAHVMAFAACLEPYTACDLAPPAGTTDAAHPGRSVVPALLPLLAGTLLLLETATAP

Cmax (Cynomolgus monkey [1]): 29 µM
F (Cynomolgus monkey [2]): 51%
remaining at 0.5 h, 10 µM (Liver carboxylesterase [3]): 100%
AUC (Rattus norvegicus [4]): 3.1 µM·h
solubility [5]: 100 µg/mL (≈ 144 µM)
half-life [6]: 2220 min
AUC (Cynomolgus monkey [7]): 24 µM·h
Cmax (Rattus norvegicus [8]): 400 nM
remaining at 0.25 h, 10 µM [9]: 100%
AUC (Cynomolgus monkey [10]): 96 µM·h
remaining at 1 h, 10 µM (Liver carboxylesterase [11]): 100%
solubility [12]: 3030 µg/mL (≈ 4360 µM)
F (Rattus norvegicus [13]): 103%
remaining at 0.25 h, 10 µM [14]: 12.5%
AUC (Rattus norvegicus [15]): 875 µM·h
Cmax (Rattus norvegicus [16]): 18 µM
remaining at 1 h, 10 µM [17]: 10.9%
Cmax (Cynomolgus monkey [19]): 12 µM
remaining at 0.5 h, 10 µM [20]: 94%
half-life [21]: 1260 min
SMILES: CCCN(C(=O)OCOC(=O)Cc1ccc(OP(=O)(O)O)cc1)C(=O)c1cn2ncnc(Nc3cc(C(=O)NC4CC4)ccc3C)c2c1C
inhibition in vivo at 1 mg/kg (Rattus norvegicus [18]): 39%
